Source: PubChem (Broad Institute)
HIF act: HIF pathway transcriptional activators, primary screen, cell-based, U2OS HRE-luciferase, luminescence. U2OS HRE-luciferase reporter; normalized: DMSO 0%, desferrioxamine 100%. activation, % at 7.5 µM (by protocol). 300,000 tested, 0.32% active;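 active means mean activation of at least 10% of the iron chelator positive control signal, with at least half of replicates also reaching 10%; inconclusive means mean and replicate majority disagree about reaching 10%; inactive means mean and most replicates under 10%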
CSC inhib: cancer stem cell viability inhibitors, primary screen, luminescence; 300,000 tested, 1.1% active; inhibition, % at 7.5 µM; cancer stem cell-like cells viability; in the data active means inhibition above about 75%; inconclusive means no clear call, values can overlap the other calls; tested in HMLE shEcad cells
Calb FLC: C. albicans growth inhibition with fluconazole, primary screen, CaCi-2 strain, Alamar Blue fluorescence | C. albicans CaCi-2 (fluconazole-resistant clinical isolate) + fluconazole, 48 h | growth inhibition, % (test concentration not listed) | 300,000 tested, 0.57% active | AID 1979, 2009;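 active means growth inhibition above about 58% in most replicates, limit read from the data, passing the limit was not always enough; inconclusive means exactly half the replicates above a set limit; inactive means most replicates below a set limit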;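 further: all wells also contain fluconazole at 8 µg/ml as a sub-toxic cotreatment; 0% = median of DMSO wells and 100% = median of geldanamycin control wells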
Beta apoptosis: inhibitors of cytokine-induced beta cell apoptosis, primary screen, luminescence; 300,000 tested, 0.8% active; AID 435005, 2010; INS-1E cytokine-induced death, ATP luminescence, 48 h; percent of positive-control rescue, neutral wells zero; protection from apoptosis, % (test concentration not listed);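 active means Every replicate reaches about 75%, or at least half do and their mean reaches it too, limit read from the data; inconclusive means At least half of replicates reach the limit but their mean does not; inactive means Under half of replicates reach the limit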;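 further: 0% = cytokine-treated negative control wells and 100% = positive control rescue; higher means more ATP so stronger rescue from cytokine killing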
T cruzi repl: inhibitors of intracellular T. cruzi growth, primary screen, luminescence, NIH3T3 host cells. AID 1885, 2009. 300,000 tested, 1.4% active. inhibition, % (concentration not given with the values). T. cruzi beta-gal in NIH3T3, 90 h;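 active means mean inhibition across valid replicates above about 55%, limit read from the data; inconclusive means mean below that limit but half or more replicates reach it; inactive means mean below it, under half of replicates reach it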;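 further: signal also drops with host cell toxicity which is not excluded here; 0% = plate median of DMSO wells and 100% = zero luminescence signal; higher percent means less beta-gal luminescence so fewer parasites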
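System – NIH/3T3 host cells with β-galactosidase reporter T. cruzi · Doses – single 50 nL compound addition per well in DMSO · Reagent – 5000 T. cruzi trypomastigotes/well · Medium – Low-serum DMEM with 2% FBS · Timing – ≥90 h infection period, 3 h prior cell attachment · Evaluation – parasite load inhibition, % · Technique – GalScreen luminescence, 60 min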
PolyA inhibitor: polyadenylation inhibitors in yeast reporter cells, primary screen, luminescence, S. cerevisiae; activity score, % at 12 µM; S. cerevisiae SKY197-pL101 polyadenylation reporter, beta-gal luminescence; efflux-impaired pdr1/pdr3 knockout yeast; score 100 = 6 SD above DMSO; 300,000 tested, 0.02% active;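 active means lowest replicate activity score at least 50, where 100 means six control SD above control mean; inconclusive means lowest score under 50 but half or more replicates reach 50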;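 further: yeast exposed to compound for 9 h at 30 °C; higher score means more reporter readthrough which indicates perturbed polyadenylation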
An asterisk follows results filed as active; ? = inconclusive; nt = no result shown; ! = not confirmed by another sample. Compounds with a hit are over-represented: about 3.1% of the library has one in this group of screens.

SMILES | HIF act | CSC inhib | Calb FLC | Beta apoptosis | T cruzi repl | PolyA inhibitor
Cc1cccc(-n2nc(C(=O)c3ccco3)cc(-c3nc4ccccc4[nH]3)c2=N)c1 | -0.4 | 19.1 | 97.3* | 30.0 | 53.7 | -18.3
O=C(CC12CC3CC(CC(C3)C1)C2)N/N=C\c1ccc[nH]1 | 0.0 | 2.4 | -6.2 | -0.5 | 0.7 | 12.5
Cn1nc(-c2ccccc2)cc1NC(=O)c1ccccc1 | -20.9 | 11.3 | 9.5 | -4.6 | 2.7 | -7.4
Cc1ccc(Cl)cc1NC(=O)C(Cc1ccccc1)N1C(=O)C2C3CCC(C3)C2C1=O (stereo not drawn) | 0.1 | 3.1 | 25.5 | 1.4 | 4.7 | -10.0
COC(=O)C1=C(C)OC(N)=C(C#N)C1c1ccccc1 (stereo not drawn) | 0.5 | -0.6 | 10.2 | 1.3 | -2.7 | -12.2
CCCc1nnc(NC(=S)Nc2ccccc2)s1 | 3.6 | -13.0 | 77.0* | 6.6 | 36.3 | -10.6
S=C(Nc1ccccc1Cl)N(Cc1ccccc1)Cc1cccnc1 | -0.6 | 8.7 | -1.4 | 2.1 | 61.5* | 4.9
CCC(=O)Nc1ccc2nc(C3CC3)n(Cc3ccc(C(C)(C)C)cc3)c(=O)c2c1 | 2.0 | 10.7 | 6.3 | 7.3 | 57.6* | 28.5
O=C(Cn1c2ccc(F)cc2c2nc3n(c(=O)c21)CCS3)N1CCCC1 | -1.2 | -8.9 | 89.2* | 3.6 | -1.7 | -4.0
O=C(/C=C/c1ccc(-c2ccccc2)cc1)NCc1cccnc1 | -15.3 | 14.1 | 5.2 | 98.1* | 35.7 | 0.2
CCCCC(=O)Nc1ccc(NC(=O)CC)cc1OC | 18.5* | 0.2 | -1.8 | 0.3 | 3.6 | 18.9
C=CCOc1ccccc1/C=N/NC(=O)c1ccc(Cl)cc1Cl | -0.8 | -14.0 | ? | 1.3 | -4.3 | 29.0
Cc1ccc(S(=O)(=O)N/N=C\c2ccc([N+](=O)[O-])o2)cc1 | 0.0 | 6.1 | -5.2 | -9.8 | 6.1 | -12.1
CCOC(=O)c1ccc(NC(=S)NCCc2ccc(F)cc2)cc1 | 0.1 | 16.9 | 13.2 | -3.5 | -25.8 | -6.9
COc1ccccc1-c1nnc(Nc2nc3c(OC)cccc3s2)o1 | 4.6 | 67.3 | 0.0 | 72.2 | 62.8* | 1.3
FC(F)(F)c1cc(CCN2CCNC[C@@H]2Cc2ccccc2)cc(C(F)(F)F)c1 | 0.5 | 77.0* | 1.8 | 18.2 | 38.1 | 4.5
Cc1ccccc1-n1nc(C(=O)c2cccs2)cc(-c2nc3ccccc3[nH]2)c1=N | -0.1 | 17.8 | -16.3 | 33.9 | ? | -11.3
Cc1onc(-c2ccccc2)c1C(=O)Nc1nnc(CC(C)C)s1 | -0.1 | -9.6 | 9.7 | -4.2 | -7.7 | -6.9
CC[C@@H]1[C@H]2CCCC(=O)N3CC[C@@H](C[C@@H]1OC(=O)Nc1ccccc1)[C@@H]23 | -0.1 | -4.7 | -24.6 | -1.1 | 12.6 | 19.5
COc1ccc(-c2nc(-c3ccccn3)no2)cc1 | -3.7 | 87.6* | nt | 89.1* | 11.8 | nt
CCc1ccc(C2=CSC3=NCCN23)cc1 | 1.7 | 31.7 | -4.7 | -1.7 | 0.7 | 8.2
O=C(Cn1cnc([N+](=O)[O-])n1)NCc1ccccc1 | -0.7 | 2.7 | 21.4 | 4.1 | 79.4* | 5.1
C[C@H](CO)N1C[C@H](C)[C@@H](CN(C)C(=O)Nc2ccc3c(c2)OCO3)Oc2c(NC(=O)Nc3ccc(C(F)(F)F)cc3)cccc2C1=O | nt | 39.3 | nt | 3.3 | nt | nt
COC(=O)c1ccc(-c2ccc(OC)c([C@H]3[C@H]4C=CC[C@@H](C)[C@@H]4C(=O)N3Cc3ccccc3)c2)cc1 | -0.8 | 21.1 | -3.0 | -10.5 | 46.9 | -10.1
CN1CCN(C(CNC(=O)c2ccc(Br)o2)c2ccc(F)cc2)CC1 (stereo not drawn) | 0.3 | -15.5 | -10.8 | 5.7 | 61.6* | 4.5
SMILES | HIF act | CSC inhib | Calb FLC | Beta apoptosis | T cruzi repl | PolyA inhibitor
Cc1ccc(S(=O)(=O)Nc2cc(-c3ccc(Cl)cc3)nn2C)cc1 | 18.8* | 0.8 | 23.8 | -6.5 | -6.2 | -10.3
O=C(Nc1ccccc1)C1=C[C@@H](c2csc3ccccc23)C[C@@H](OCc2ccc(CO)cc2)O1 | 0.9 | 85.6* | 0.7 | 14.3 | 52.2 | -1.7
CCOc1ccc(NC(=O)Nc2cc(C(C)C)ccc2C)cc1 | -0.8 | nt | -3.0 | nt | -9.2 | -10.7
Cc1cc(C)c2sc(N(CCCN(C)C)C(=O)c3ccc(S(=O)(=O)N4CCc5ccccc5C4)cc3)nc2c1 | -3.4 | 14.2 | -0.8 | nt | 46.6 | 0.7
O=S(=O)(Nc1nc(-c2sccc2Cl)cs1)c1cc(Cl)ccc1Cl | 0.4 | 118.6* | 65.1 | 2.2 | 16.4 | 15.0
COc1ccc(Cl)c(Cn2c(NCc3ccco3)nc3c2c(=O)n(C)c(=O)n3C)c1 | nt | 2.0 | nt | 77.8* | nt | nt
COCCCN(CC(=O)Nc1ccc(N2CCOCC2)cc1)S(=O)(=O)c1ccccc1 | -0.4 | -8.5 | -6.0 | 7.7 | 10.0 | -4.8
CCCCC(NC(=O)Cc1c(C)c2cc3c(-c4ccccc4)coc3c(C)c2oc1=O)C(=O)O (stereo not drawn) | -0.2 | 19.4 | 20.6 | -5.5 | -9.5 | 7.3
COc1cccc(Nc2nc(Nc3ccc(Cl)c(C(=O)O)c3)nc(C)c2[N+](=O)[O-])c1 | nt | 2.8 | nt | -4.9 | nt | nt
O=S(=O)(Nc1cc2nc3ccccc3nc2n1Cc1ccccc1)c1ccc(Cl)cc1 | -6.7 | 112.3* | 24.6 | 2.9 | 2.2 | -16.3
O=C(/C=C/c1ccc(S(=O)(=O)NCc2ccco2)cc1)NCc1cccc(Cl)c1 | -0.1 | 34.5 | 26.6 | 1.0 | -4.4 | -4.8
Cc1nnc(-c2cccc(Br)c2)c2cn(-c3cccc(Br)c3)nc12 | 0.0 | 22.9 | 1.0 | 5.4 | 59.5* | -19.1
O=C(N/N=C/c1ccccc1O)c1cccc(C(F)(F)F)c1 | 40.6* | 77.8* | 80.3* | ? | -18.2 | 10.6
CCC1CCCCN1C(=O)c1cc(COc2ccc(-n3cncn3)cc2)on1 (stereo not drawn) | -0.9 | -13.0 | 1.5 | 103.7* | 7.3 | 0.5
COc1ccc(/C=C/C(=O)Nc2c(C(=O)O)[nH]c3ccccc23)cc1OC | 0.0 | -2.3 | 0.6 | 0.3 | -7.4 | -1.7
COc1cc(OC)cc(-c2c(-c3cccs3)c3cc(-c4ccc(N(C)C)nc4)ccc3n2C)c1 | nt | 86.5* | nt | 9.1 | nt | nt
